Results published in ChEMBL document CHEMBL4118083, “Synthesis and anti-oxidant activity evaluation of (±)-Anastatins A, B and their analogs” (Eur J Med Chem, 2017).
Active and inactive are the calls of the source. The calls are words filed in the database; no cut-off is given here.

What was measured:
[1] = Antioxidant activity assessed as vitamin-c equivalents of ferric ion reducing activity by measuring Fe2+ levels using Fe3+-TPTZ by FRAP assay; type: functional
Outline: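 Ferric-TPTZ complex reduced to ferrous form, per earlier-described method. Calibration curve from serial dilution of vitamin C standard (100-600 […] as printed). Compound reducing power expressed as vitamin C equivalents, calculated from three independent experiments.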

PC-12 [2] = test: Cytoprotective activity against H2O2-induced oxidative damage in rat PC12 cells assessed as cell viability at 100 uM preincubated for 0.5 hrs followed by H2O2 addition measured after 2 hrs by MTT assay relative to control; type: functional; conditions: read-out: Activity
Outline: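 PC12 cells in RPMI-1640 with 10% FBS, plated at 5×10^5 per well, 24 h. Compound in DMSO added 0.5 h before 100 µM H2O2, then 2 h injury. MTT for 4 h, formazan dissolved in DMSO, OD 490 nm. Viability normalised to DMSO controls (100%). Mean of three independent experiments.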

PC-12 [3] = test: Cytoprotective activity against H2O2-induced oxidative damage in rat PC12 cells assessed as reduction in morphological changes by measuring cell shrinkage at 10 to 100 uM preincubated for 0.5 hrs followed by H2O2 addition measured after 2 hrs; type: functional, cell-based
Outline: (§1)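 PC12 cells plated 5×10^5 cells/well and grown 24 h, then given test agent (10 and 100 µM) for 0.5 h before 100 µM H2O2 for 2 h. Controls received medium with 0.1% DMSO. Cell shrinkage and blebbing were inspected by microscopy at 200×.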

PC-12 [4] = test: Cytoprotective activity against H2O2-induced oxidative damage in rat PC12 cells assessed as reduction in morphological changes by measuring membrane blebbing at 10 to 100 uM preincubated for 0.5 hrs followed by H2O2 addition measured after 2 hrs; type: functional, cell-based; outline: as §1
PC-12 [5] = test: Cytoprotective activity against H2O2-induced apoptosis in rat PC12 cells assessed as live cells at 10 uM preincubated for 0.5 hrs followed by H2O2 addition measured after 2 hrs by Annexin V-FITC/propidium iodide staining based flow cytometry (reference value: 37.3%); type: functional
PC-12 [6] = test: Cytoprotective activity against H2O2-induced apoptosis in rat PC12 cells assessed as early apoptotic cells at 10 uM preincubated for 0.5 hrs followed by H2O2 addition measured after 2 hrs by Annexin V-FITC/propidium iodide staining based flow cytometry (reference value: 3.2%); type: functional
PC-12 [7] = test: Cytoprotective activity against H2O2-induced apoptosis in rat PC12 cells assessed as late apoptotic cells at 10 uM preincubated for 0.5 hrs followed by H2O2 addition measured after 2 hrs by Annexin V-FITC/propidium iodide staining based flow cytometry (reference value: 57.5%); type: functional
PC-12 [8] = test: Cytoprotective activity against H2O2-induced apoptosis in rat PC12 cells assessed as necrotic cells at 10 uM preincubated for 0.5 hrs followed by H2O2 addition measured after 2 hrs by Annexin V-FITC/propidium iodide staining based flow cytometry (reference value: 2%); type: functional
PC-12 [9] = test: Cytoprotective activity against H2O2-induced apoptosis in rat PC12 cells assessed as live cells at 100 uM preincubated for 0.5 hrs followed by H2O2 addition measured after 2 hrs by Annexin V-FITC/propidium iodide staining based flow cytometry (reference value: 37.3%); type: functional
PC-12 [10] = test: Cytoprotective activity against H2O2-induced apoptosis in rat PC12 cells assessed as early apoptotic cells at 100 uM preincubated for 0.5 hrs followed by H2O2 addition measured after 2 hrs by Annexin V-FITC/propidium iodide staining based flow cytometry (reference value: 3.2%); type: functional
PC-12 [11] = test: Cytoprotective activity against H2O2-induced apoptosis in rat PC12 cells assessed as late apoptotic cells at 100 uM preincubated for 0.5 hrs followed by H2O2 addition measured after 2 hrs by Annexin V-FITC/propidium iodide staining based flow cytometry (reference value: 57.5%); type: functional
PC-12 [12] = test: Cytoprotective activity against H2O2-induced apoptosis in rat PC12 cells assessed as necrotic cells at 100 uM preincubated for 0.5 hrs followed by H2O2 addition measured after 2 hrs by Annexin V-FITC/propidium iodide staining based flow cytometry (reference value: 2%); type: functional
PC-12 [13] = test: Cytotoxicity against rat PC12 cells assessed as effect on cell viability at 100 uM after 48 hrs by MTT assay; type: cell-based; conditions: pc-12, 48 h
Outline: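 Rat PC12 cells at 5×10^5 per well, grown 24 h, then exposed 48 h to compound in DMSO. MTT added for 4 h, formazan dissolved in DMSO, absorbance 490 nm. Viability relative to DMSO-treated controls. Triplicate tests.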

PC-12 [14] = test: Cytoprotective activity against H2O2-induced apoptosis in rat PC12 cells assessed as apoptotic cells at 100 uM preincubated for 0.5 hrs followed by H2O2 addition measured after 2 hrs by Annexin V-FITC/propidium iodide staining based flow cytometry (reference value: 60.7%); type: functional

With `O=C1c2c(cc3oc4cc(O)c(O)cc4c3c2O)OC1Cc1ccc(O)cc1` (centres undefined) the Activity [1] was 253 mgequiv/mmol.
Molecule `O=C1/C(=C/c2ccc(O)c(O)c2)Oc2cc(O)c(-c3ccc(O)c(O)c3)c(O)c21` has an Activity [1] of 372 mgequiv/mmol and a viability at 100 µM (PC-12 [2]) of 100%.
In the case of `O=c1cc(-c2ccc(O)cc2)oc2cc3oc4cc(O)c(O)cc4c3c(O)c12`, the Activity [1] is reported as 116 mgequiv/mmol.
Work on `O=C1CC(c2ccc(O)cc2)Oc2cc3oc4cc(O)c(O)cc4c3c(O)c21` (racemic) yielded an Activity [1] of 260 mgequiv/mmol.
For `O=C1c2c(O)cc3oc4cc(O)c(O)cc4c3c2OC1Cc1ccc(O)c(O)c1` (centres undefined), the Activity [1] was 373 mgequiv/mmol.
Work on `O=c1cc(-c2ccc(O)cc2)oc2c(-c3ccc(O)c(O)c3)c(O)cc(O)c12` yielded an Activity [1] of 271 mgequiv/mmol.
Molecule `O=C1/C(=C/c2ccc(O)c(O)c2)Oc2c1c(O)cc1oc3cc(O)c(O)cc3c21` has an Activity [1] of 260 mgequiv/mmol.
For `O=C(O)c1cc(O)c(O)c(O)c1` [GALLIC ACID], the Activity [1] was 333 mgequiv/mmol, the Activity (PC-12 [3]) was “Active” and the Activity (PC-12 [4]) was “Active”. It also gave an Activity (PC-12 [5]) of 85.8%, an Activity (PC-12 [6]) of 2.5% and an Activity (PC-12 [7]) of 10%. It also gave an Activity (PC-12 [8]) of 1.7%, an Activity (PC-12 [9]) of 96.7% and an Activity (PC-12 [10]) of 0.7%. For the same molecule, the Activity (PC-12 [11]) was 2.1% and the Activity (PC-12 [12]) was 0.4%.
`O=C1/C(=C/c2ccccc2)Oc2c1c(O)cc1oc3cc(O)c(O)cc3c21` gave an Activity [1] of 116 mgequiv/mmol.
For `O=C1/C(=C/c2ccc(O)cc2)Oc2c1c(O)cc(O)c2-c1ccc(O)c(O)c1`, the Activity [1] was 263 mgequiv/mmol.
Work on `O=C1/C(=C/c2ccc(O)cc2)Oc2cc3oc4cc(O)c(O)cc4c3c(O)c21` yielded an Activity [1] of 264 mgequiv/mmol.
In the case of `O=C1c2c(cc3oc4cc(O)c(O)cc4c3c2O)OC1Cc1ccc(O)c(O)c1` (centres undefined), the Activity [1] is reported as 396 mgequiv/mmol and the Activity (PC-12 [13]) is reported as “Toxic”.
Molecule `O=C1/C(=C/c2ccc(O)cc2)Oc2c1c(O)cc1oc3cc(O)c(O)cc3c21` has an Activity [1] of 270 mgequiv/mmol.
Molecule `O=C1/C(=C/c2ccccc2)Oc2c1c(O)cc(O)c2-c1ccc(O)c(O)c1` has an Activity [1] of 269 mgequiv/mmol.
With `O=C1/C(=C/c2ccccc2)Oc2cc(O)c(-c3ccc(O)c(O)c3)c(O)c21` the Activity [1] was 237 mgequiv/mmol.
With `O=C1/C(=C/c2ccccc2)Oc2cc3oc4cc(O)c(O)cc4c3c(O)c21` the Activity [1] was 134 mgequiv/mmol.
Work on `O=C1c2c(O)cc3oc4cc(O)c(O)cc4c3c2OC1Cc1ccc(O)cc1` (centres undefined) yielded an Activity [1] of 248 mgequiv/mmol.
`O=C1c2c(O)cc(O)c(-c3ccc(O)c(O)c3)c2OC1Cc1ccc(O)c(O)c1` (centres undefined) showed an Activity [1] of 376 mgequiv/mmol and a viability at 100 µM (PC-12 [2]) of 100%.
With `O=c1cc(-c2ccc(O)cc2)oc2cc(O)c(-c3ccc(O)c(O)c3)c(O)c12` the Activity [1] was 276 mgequiv/mmol.
`O=C1c2c(cc(O)c(-c3ccc(O)c(O)c3)c2O)OC1Cc1ccc(O)c(O)c1` (centres undefined) showed an Activity [1] of 394 mgequiv/mmol.
Work on `O=C1/C(=C/c2ccc(O)cc2)Oc2cc(O)c(-c3ccc(O)c(O)c3)c(O)c21` yielded an Activity [1] of 241 mgequiv/mmol.
With `O=C1CC(c2ccc(O)cc2)Oc2c1c(O)cc1oc3cc(O)c(O)cc3c21` (racemic) the Activity [1] was 224 mgequiv/mmol.
In the case of `O=C1/C(=C/c2ccc(O)c(O)c2)Oc2cc3oc4cc(O)c(O)cc4c3c(O)c21`, the Activity [1] is reported as 277 mgequiv/mmol.
Molecule `O=C1c2c(O)cc3oc4cc(O)c(O)cc4c3c2OC1Cc1ccccc1` (centres undefined) has an Activity [1] of 262 mgequiv/mmol.
Molecule `O=c1cc(-c2ccc(O)cc2)oc2c1c(O)cc1oc3cc(O)c(O)cc3c12` has an Activity [1] of 137 mgequiv/mmol.
For `O=C1c2c(cc3oc4cc(O)c(O)cc4c3c2O)OC1Cc1ccccc1` (centres undefined), the Activity [1] was 227 mgequiv/mmol.
In the case of `O=C1/C(=C/c2ccc(O)c(O)c2)Oc2c1c(O)cc(O)c2-c1ccc(O)c(O)c1`, the Activity [1] is reported as 318 mgequiv/mmol, the Activity (PC-12 [3]) is reported as “Active” and the Activity (PC-12 [4]) is reported as “Active”. The Activity (PC-12 [5]) was 93.6%, the Activity (PC-12 [6]) was 2.4% and the Activity (PC-12 [7]) was 3.5%. It also gave an Activity (PC-12 [8]) of 0.4%, an Activity (PC-12 [9]) of 95.6% and an Activity (PC-12 [12]) of 0.4%. For the same molecule, the Activity (PC-12 [14]) was 4.1%.
